Test results from ChEMBL document CHEMBL5620424, “Design, synthesis and evaluation of novel 2-phenyl-3-(1H-pyrazol-4-yl)pyridine positive allosteric modulators for the M4 mAChR” (Eur J Med Chem, 2023).
Active and inactive are the calls of the source. The calls are words filed in the database; no cut-off is given here.

Assays:
[1] = target: T1, Muscarinic acetylcholine receptor M4 (Homo sapiens) (UniProt P08173); assay: Positive allosteric modulation at human M4 mAChR expressed in Flp-In-CHO cells co-expressing CAMYEL biosensor assessed as efficacy of ACh-mediated cAMP signalling (log tau B) incubated for 5 mins by BRET assay; assay type: functional, cell-based; conditions: filed as positive allosteric modulator
T1 sequence (whole entry): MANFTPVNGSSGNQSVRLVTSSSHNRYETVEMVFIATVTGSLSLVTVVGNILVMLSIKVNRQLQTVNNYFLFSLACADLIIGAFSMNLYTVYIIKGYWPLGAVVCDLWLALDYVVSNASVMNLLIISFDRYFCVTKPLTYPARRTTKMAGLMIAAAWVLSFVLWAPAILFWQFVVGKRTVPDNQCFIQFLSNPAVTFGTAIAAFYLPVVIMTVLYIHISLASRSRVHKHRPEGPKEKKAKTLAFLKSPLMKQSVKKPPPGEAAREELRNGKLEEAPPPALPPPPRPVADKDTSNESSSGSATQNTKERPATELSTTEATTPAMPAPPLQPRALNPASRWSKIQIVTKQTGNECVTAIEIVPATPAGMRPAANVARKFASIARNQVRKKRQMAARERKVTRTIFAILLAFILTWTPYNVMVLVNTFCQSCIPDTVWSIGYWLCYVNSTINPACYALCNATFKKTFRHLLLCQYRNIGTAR
Summary of the method: (§1)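 CAMYEL-transfected FlpInCHO-hM4 cells (48 h post-transfection) given ACh and modulator concentration ranges in full interaction design, 5 min at 37 °C; BRET read with coelenterazine h. Fit to complete operational model of allosterism and agonism with ACh KA and modulator KB fixed from binding assays. Gives log τB and log αβ. 4–5 experiments in duplicate.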

[2] = target: T1, Muscarinic acetylcholine receptor M4 (Homo sapiens); assay: Positive allosteric modulation at human M4 mAChR expressed in Flp-In-CHO cells co-expressing CAMYEL biosensor assessed as change in maximum ACh-mediated response at 10 uM incubated for 5 mins by BRET assay relative to control; assay type: cell-based
Summary of the method: (§2)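 FlpInCHO cells stably expressing human M4 mAChR, transiently transfected with CAMYEL cAMP BRET biosensor (60 ng/well, PEI), assayed 48 h later in HBSS pH 7.4. Full ACh concentration-response curve alone or with modulator at 1 or 10 μM, co-added with coelenterazine h (5 μM), 5 min, 37 °C. Three-parameter logistic fit; ACh curve values subtracted from ACh+modulator values. Δbaseline and ΔEmax given as % of maximal ACh response without modulator. 4 experiments in duplicate, SEM pooled.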

[3] = target: T1, Muscarinic acetylcholine receptor M4 (Homo sapiens); assay: Positive allosteric modulation at human M4 mAChR expressed in Flp-In-CHO cells assessed as increase in ERK1/2 phosphorylation at 10 uM incubated for 5 mins […]; assay type: cell-based; conditions: filed as positive allosteric modulator
Summary of the method: (§3)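 FlpInCHO cells stably expressing human M1–M5 mAChRs, serum-deprived in HBSS 4 h at 37 °C, then ACh (10 nM–10 μM) with or without modulator at 10 μM for 5 min at 37 °C. Cells lysed and frozen overnight. pERK1/2 measured by AlphaScreen SureFire Ultra, as % of response to 10% FBS.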

[4] = Drug concentration in brain of naive C57BL/6J mouse at 10 mg/kg, ip measured after 90 mins; assay type: ADME, organism-based; conditions: read-out: Ct
Summary of the method: (§4)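 Male C57Bl/6J mice, naïve, 10–12 weeks old, dosed i.p. at 10 mg/kg in 10% DMSO, 1.1% Tween 80, 21.8 mM Tris. Blood by cardiac puncture under anaesthesia at 20 or 90 min (n = 2–3 per time point). Brain concentration corrected for compound in brain vasculature. Mean nM ± SEM reported; Kp = Cbrain/Cplasma, reported as a range.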

[5] = target: T1, Muscarinic acetylcholine receptor M4 (Homo sapiens); assay: Positive allosteric modulation at Rluc-tagged human M4 mAChR expressed in Flp-In-CHO cells co-expressing eYFP-tagged beta-arrestin 2 assessed as efficacy of ACh-mediated beta-arrestin 2 recruitment (log tau B) incubated for 5 mins by luminometry; assay type: cell-based; conditions: filed as positive allosteric modulator
Summary of the method: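 FlpInCHO cells co-transfected with human M4-Rluc8 (20 ng/well) and β-arrestin-2-eYFP (80 ng/well) using PEI, assayed after 48 h. Coelenterazine h (5 μM) preincubated 5 min, then ACh plus modulator ranges for 5 min at 37 °C; BRET at 475/535 nm. Fit to simplified operational model with slope 1 and KB fixed from binding. 4–5 experiments in duplicate.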

[6] = Ratio of drug concentration in brain to plasma of naive C57BL/6J mouse at 10 mg/kg, ip; assay type: ADME, organism-based; conditions: read-out: BPR; summary of the method: as §4
[7] = target: T1, Muscarinic acetylcholine receptor M4 (Homo sapiens); assay: Positive allosteric modulation at human M4 mAChR expressed in Flp-In-CHO cells co-expressing CAMYEL biosensor assessed as change in ACh-mediated response incubated for 5 mins by BRET assay; assay type: cell-based; conditions: filed as positive allosteric modulator; summary of the method: as §2
[8] = target: T1, Muscarinic acetylcholine receptor M4 (Homo sapiens); assay: Positive allosteric modulation at human M4 mAChR expressed in Flp-In-CHO cells co-expressing CAMYEL biosensor assessed as ACh-mediated cAMP signalling co-operativity (log alpha beta) incubated for 5 mins by BRET assay; assay type: functional, cell-based; conditions: filed as positive allosteric modulator; summary of the method: as §1
[9] = Drug concentration in plasma of naive C57BL/6J mouse at 10 mg/kg, ip measured after 90 mins; assay type: ADME, organism-based; summary of the method: as §4
[10] = target: T2, Muscarinic acetylcholine receptor M2 (Homo sapiens) (UniProt P08172); assay: Positive allosteric modulation at human M2 mAChR expressed in Flp-In-CHO cells at 10 uM incubated for 5 mins by […]; assay type: cell-based; summary of the method: as §3
T2 sequence (whole entry): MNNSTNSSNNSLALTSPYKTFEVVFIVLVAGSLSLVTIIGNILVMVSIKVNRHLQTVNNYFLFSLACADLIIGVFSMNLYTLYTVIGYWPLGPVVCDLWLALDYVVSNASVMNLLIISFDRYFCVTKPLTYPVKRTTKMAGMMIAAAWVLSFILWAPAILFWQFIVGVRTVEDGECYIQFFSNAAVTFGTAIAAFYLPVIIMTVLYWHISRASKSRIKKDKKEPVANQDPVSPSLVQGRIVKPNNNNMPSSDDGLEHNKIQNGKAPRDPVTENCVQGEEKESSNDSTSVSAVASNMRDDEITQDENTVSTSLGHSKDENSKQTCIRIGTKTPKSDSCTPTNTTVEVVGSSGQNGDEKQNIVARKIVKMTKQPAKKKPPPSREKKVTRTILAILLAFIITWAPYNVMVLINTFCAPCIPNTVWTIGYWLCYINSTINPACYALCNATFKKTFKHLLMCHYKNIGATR

[11] = filed as positive allosteric modulator

Row | log(activity) [1] | Emax [2, 11] [%] | Activity [3] | concentration at 1.5 h [4] [µM] | log(activity) [5] | Kp [6] | deltapEC50 [7] | log(activity) [8] | concentration at 1.5 h [9] [µM] | Activity [10] | Emax [2] [%] | Activity [10, 11] | Compound
1 | -0.07 | 129 | Active | 0.255 | 0.31 | 1.6 | 0.76 | 2.65 | 0.159 | inactive | – | – | Cc1ccc(-c2cnn(CC3CCCC3)c2)c(-c2ccc(F)c(F)c2)n1
2 | -1.29 | – | Active | 0.373 | 0.39 | 0.3 | 1.27 | 1.91 | 0.657 | inactive | 5.6 | – | Cc1ccc(-c2cnn(CC3CCCC3)c2)c(-c2ccc(N)c([N+](=O)[O-])c2)n1
3 | -0.45 | 44.7 | Active | 0.009 | 0.99 | 0.1 | 1.48 | 2.34 | 0.014 | – | – | Active | Cc1ccc(-c2cnn(CC3CCCC3)c2)c(-c2ccc3c(c2)C(=O)N(C)C3)n1
